# According to ChEMBL document CHEMBL1123323, “Isolation, synthesis, and antitumor evaluation of spirohydantoin aziridine, a mutagenic metabolite of spirohydantoin mustard” (J Med Chem, 1986):
# “And” between values parts separate entries of the source, which are not always exact repeats. Identical values can stand only once.
# Legend:
# P388 [1] = assay: Percent of deaths after administration (5 mg/kg, qd 1-9 days) in leukemic mice; format: functional, Mus musculus
# In short: (§1)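 Female CDF1 mice given 1×10^6 P388 leukemia cells intraperitoneally. Drug in reagent-grade Me₂SO, dosed by average body weight in 0.1 mL. Life-span increase is from median day of death versus untreated leukemic controls. Tumor cell kill and log change (net change in viable tumor stem cells, end versus start of treatment) use a historical doubling time of 0.44 day.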
# P388 [2] = assay: Percent increase in life span of treated (15 mg/kg, day 1 only) mice as compared to the untreated leukemia controls; Expressed as therapeutic response; format: functional, Mus musculus; in short: as §1
# P388 [3] = assay: Percent of deaths after administration (15 mg/kg, day 1 only) in normal mice; format: functional, Mus musculus
# In short: (§2)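 Non-tumored mice treated concurrently as drug toxicity controls. Drug in reagent-grade Me₂SO, dosed by average body weight in 0.1 mL. Deaths scored.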
# [4] = Approximate number of tumor cells alive after administration (5 mg/kg, qd 1-9 days) in normal mice; Expressed as therapeutic response; format: ADME, organism-based; conditions: mouse, in vivo; in short: as §1
# P388 [5] = assay: Approximate number of tumor cells alive after administration (5 mg/kg, day 1 only) in normal mice; Expressed as therapeutic response; format: functional, Mus musculus; in short: as §1
# P388 [6] = assay: Percent increase in life span of treated (10 mg/kg, qd 1-9 days) mice as compared to the untreated leukemia controls; Expressed as therapeutic response; format: functional, Mus musculus; in short: as §1
# [7] = Approximate number of tumor cells alive after administration (20 mg/kg, qd 1-9 days) in normal mice; Expressed as therapeutic response; format: ADME, organism-based; conditions: mouse, in vivo; in short: as §1
# P388 [8] = assay: Percent of deaths after administration (20 mg/kg, qd 1-9 days) in leukemic mice; format: functional, Mus musculus; in short: as §1
# P388 [9] = assay: Percent of deaths after administration (5 mg/kg, day 1 only) in leukemic mice; format: functional, Mus musculus; in short: as §1
# [10] = (§3) Approximate number of tumor cells alive after administration (10 mg/kg, day 1 only) in normal mice; Expressed as therapeutic response; format: ADME, organism-based; conditions: mouse, in vivo; in short: as §1
# P388 [11] = assay: Percent of deaths after administration (10 mg/kg, qd 1-9 days) in leukemic mice; format: functional, Mus musculus; in short: as §1
# [12] = Approximate number of tumor cells alive after administration (15 mg/kg, day 1 only) in normal mice; Expressed as therapeutic response; format: ADME, organism-based; conditions: mouse, in vivo; in short: as §1
# P388 [13] = assay: Percent of deaths after administration (10 mg/kg, day 1 only) in normal mice; format: functional, Mus musculus; in short: as §2
# P388 [14] = assay: Approximate log change after administration (5 mg/kg, day 1 only) in normal mice; Expressed as therapeutic response; format: functional, Mus musculus; in short: as §1
# P388 [15] = assay: Percent increase in life span of treated (5 mg/kg, qd 1-9 days) mice as compared to the untreated leukemia controls; Expressed as therapeutic response; format: functional, Mus musculus; in short: as §1
# P388 [16] = assay: Percent increase in life span of treated (20 mg/kg, qd 1-9 days) mice as compared to the untreated leukemia controls; Expressed as therapeutic response; format: functional, Mus musculus; in short: as §1
# P388 [17] = assay: as §3; format: functional, Mus musculus; in short: as §1
# P388 [18] = assay: Percent increase in life span of treated (5 mg/kg, day 1 only) mice as compared to the untreated leukemia controls; Expressed as therapeutic response; format: functional, Mus musculus; in short: as §1
# [19] = Approximate number of tumor cells alive after administration (10 mg/kg, qd 1-9 days) in normal mice; Expressed as therapeutic response; format: ADME, organism-based; conditions: mouse, in vivo; in short: as §1
# P388 [20] = assay: Approximate log change after administration (10 mg/kg, day 1 only) in normal mice; Expressed as therapeutic response; format: functional, Mus musculus; in short: as §1
# P388 [21] = assay: Percent of deaths after administration (15 mg/kg, day 1 only) in leukemic mice; format: functional, Mus musculus; in short: as §1
# P388 [22] = assay: Percent of deaths after administration (60 mg/kg, day 1 only) in leukemic mice; format: functional, Mus musculus; in short: as §1
# P388 [23] = assay: Percent of deaths after administration (20 mg/kg, qd 1-9 days) in normal mice; format: functional, Mus musculus; in short: as §2
# P388 [24] = assay: Percent increase in life span of treated (30 mg/kg, day 1 only) mice as compared to the untreated leukemia controls; Expressed as therapeutic response; format: functional, Mus musculus; in short: as §1
# Salmonella typhimurium [25] = assay: Mutagenic activity against Salmonella Typhimurium TA1535 (SHM equiv/plate 1 ug); Expressed as difference between the observed number of revertants and the average number of spontaneous revertants (Expt 2); format: functional, Salmonella enterica subsp. enterica serovar Typhimurium
# In short: (§4)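 Salmonella typhimurium TA1535 plate incorporation assay without S9 activation. TLC-isolated metabolite and synthetic aziridine dosed as SHM equivalents per plate. Score is revertants minus mean spontaneous revertants, from two separate experiments.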
# P388 [26] = assay: Percent of deaths after administration (10 mg/kg, day 1 only) in leukemic mice; format: functional, Mus musculus; in short: as §1
# P388 [27] = assay: Approximate number of tumor cells alive after administration (30 mg/kg, day 1 only) in normal mice; Expressed as therapeutic response; format: functional, Mus musculus; in short: as §1
# P388 [28] = assay: Percent of deaths after administration (45 mg/kg, day 1 only) in leukemic mice; format: functional, Mus musculus; in short: as §1
# P388 [29] = assay: Percent increase in life span of treated (20 mg/kg, day 1 only) mice as compared to the untreated leukemia controls; Expressed as therapeutic response; format: functional, Mus musculus; in short: as §1
# P388 [30] = assay: Approximate log change after administration (20 mg/kg, day 1 only) in normal mice; Expressed as therapeutic response; format: functional, Mus musculus
# In short: (§5)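 Female CDF1 mice were implanted intraperitoneally with 1×10^6 P388 leukemia cells. Drug was prepared in reagent-grade Me₂SO according to average body weight, with each dose in 0.1 mL. Concurrent drug toxicity controls were run. Tumor cell kill was calculated from median day of death using a historical doubling time of 0.44 day. Log change is the net change in viable tumor stem cells from the start to the end of treatment.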
# [31] = Approximate number of tumor cells alive after administration (45 mg/kg, day 1 only) in normal mice; Expressed as therapeutic response; format: ADME, organism-based; conditions: mouse, in vivo; in short: as §1
# P388 [32] = assay: Percent of deaths after administration (20 mg/kg, day 1 only) in normal mice; format: functional, Mus musculus; in short: as §2
# P388 [33] = assay: Percent of deaths after administration (30 mg/kg, day 1 only) in normal mice; format: functional, Mus musculus; in short: as §2
# Salmonella typhimurium [34] = assay: Mutagenic activity against Salmonella Typhimurium TA1535 (SHM equiv/plate 100 ug); Expressed as difference between the observed number of revertants and the average number of spontaneous revertants (Expt 2); format: functional, Salmonella enterica subsp. enterica serovar Typhimurium; in short: as §4
# P388 [35] = assay: Percent increase in life span of treated (10 mg/kg, day 1 only) mice as compared to the untreated leukemia controls; Expressed as therapeutic response; format: functional, Mus musculus; in short: as §1
# P388 [36] = assay: Percent increase in life span of treated (60 mg/kg, day 1 only) mice as compared to the untreated leukemia controls; Expressed as therapeutic response; format: functional, Mus musculus; in short: as §1
# Salmonella typhimurium [37] = assay: Mutagenic activity against Salmonella Typhimurium TA1535 (SHM equiv/plate 1 ug); Expressed as difference between the observed number of revertants and the average number of spontaneous revertants (Expt 1); format: functional, Salmonella enterica subsp. enterica serovar Typhimurium; in short: as §4
# P388 [38] = assay: Approximate log change after administration (30 mg/kg, day 1 only) in normal mice; Expressed as therapeutic response; format: functional, Mus musculus; in short: as §5
# P388 [39] = assay: Percent of deaths after administration (20 mg/kg, day 1 only) in leukemic mice; format: functional, Mus musculus
# Salmonella typhimurium [40] = assay: Mutagenic activity against Salmonella Typhimurium TA1535 (SHM equiv/plate 10 ug); Expressed as difference between the observed number of revertants and the average number of spontaneous revertants (Expt 2); format: functional, Salmonella enterica subsp. enterica serovar Typhimurium; in short: as §4
# [41] = Approximate number of tumor cells alive after administration (60 mg/kg, day 1 only) in normal mice; Expressed as therapeutic response; format: ADME, organism-based; conditions: mouse, in vivo; in short: as §1
# P388 [42] = assay: Approximate number of tumor cells alive after administration (20 mg/kg, day 1 only) in normal mice; Expressed as therapeutic response; format: functional, Mus musculus; in short: as §1
# P388 [43] = assay: Percent of deaths after administration (60 mg/kg, day 1 only) in normal mice; format: functional, Mus musculus; in short: as §2
# Salmonella typhimurium [44] = assay: Mutagenic activity against Salmonella Typhimurium TA1535 (SHM equiv/plate 10 ug); Expressed as difference between the observed number of revertants and the average number of spontaneous revertants (Expt 1); format: functional, Salmonella enterica subsp. enterica serovar Typhimurium; in short: as §4
# P388 [45] = assay: Percent of deaths after administration (30 mg/kg, day 1 only) in leukemic mice; format: functional, Mus musculus; in short: as §1
smiles,measurement,setting,value
O=C1NC2(CCCCC2)C(=O)N1CCN(CCCl)CCCl [SPIROMUSTINE],Activity,P388 [1],100%
same,ILS,P388 [2],35%
same,Activity,P388 [3],50%
same,Activity,[4],Toxic
same,Activity,P388 [5],43000
same,ILS,P388 [6],-50%
same,Activity,[7],Toxic
same,Activity,P388 [8],100%
same,Activity,P388 [9],10%
same,Activity,[10],Toxic
same,Activity,P388 [11],100%
same,Activity,[12],Toxic
same,Activity,P388 [13],33%
same,Log change,P388 [14],-2.1
same,ILS,P388 [15],-45%
same,ILS,P388 [16],-60%
same,Activity,P388 [17],8900
same,ILS,P388 [18],30%
same,Activity,[19],Toxic
same,Log change,P388 [20],-2.7
same,Activity,P388 [21],40%
O=C1NC2(CCCCC2)C(=O)N1CCN1CC1,Activity,P388 [1],83%
same,Activity,P388 [22],50%
same,Activity,P388 [23],0%
same,ILS,P388 [24],0%
same,Activity,Salmonella typhimurium [25],21
same,Activity,P388 [26],0%
same,Activity,P388 [27],4800000
same,Activity,[4],Toxic
same,Activity,P388 [28],33%
same,ILS,P388 [29],0%
same,ILS,P388 [6],-40%
same,Activity,[7],Toxic
same,Log change,P388 [30],0
same,Activity,P388 [8],83%
same,Activity,[31],Toxic
same,Activity,P388 [32],0%
same,Activity,P388 [33],0%
same,Activity,Salmonella typhimurium [34],2000%
same,ILS,P388 [35],0%
same,ILS,P388 [36],-30%
same,Activity,P388 [11],0%
same,Activity,Salmonella typhimurium [37],15
same,Log change,P388 [38],0
same,Activity,P388 [39],0%
same,Activity,Salmonella typhimurium [40],238
same,Activity,[41],Toxic
same,Activity,P388 [42],4800000
same,Activity,P388 [43],0%
same,ILS,P388 [15],-5%
same,ILS,P388 [16],-25%
same,Activity,P388 [17],4800000
same,Activity,[19],Toxic
same,Activity,Salmonella typhimurium [44],227
same,Activity,P388 [45],16% and 0%
